Laboratory results reported in ChEMBL document CHEMBL2029200, “Discovery of a novel melanin concentrating hormone receptor 1 (MCHR1) antagonist with reduced hERG inhibition” (Bioorg Med Chem Lett, 2012).
Activity calls are given as the source filed them. No cut-off for these calls is given here.

Legend:
Mus musculus [1] = test: Antiobesity activity in high fat diet-fed C57BL/6 mouse assessed as reduction in food intake at 3 to 10 mg/kg, po daily measured up to day 137 relative to control; assay type: functional, organism-based
Mus musculus [2] = test: Antiobesity activity in high fat diet-fed C57BL/6 mouse assessed as reduction in body weight at 10 mg/kg, po daily measured up to day 137 relative to control; assay type: functional, organism-based; design: dose 10 mg/kg
Method in brief: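 Male/female unspecified C57BL/6 mice weaned at 4–5 weeks and kept on high-fat diet for over 24 weeks before dosing. Body weight followed for 137 days against vehicle.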

Mus musculus [3] = test: Antiobesity activity in high fat diet-fed MCHR1-knockout C57BL/6 mouse assessed as reduction in body weight at 100 mg/kg, po daily measured for 34 weeks relative to control; assay type: functional, organism-based; design: dose 100 mg/kg
Method in brief: (§1)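 Wild-type and MCHR1-knockout female C57BL/6 mice given compound mixed into a 60% kCal fat high-fat diet. Body weight gain at study end compared with vehicle.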

Mus musculus [4] = test: Antiobesity activity in high fat diet-fed C57BL/6 mouse assessed as reduction in body weight at 3 mg/kg, po daily measured up to day 137 relative to control; assay type: functional, organism-based; design: dose 3 mg/kg
Mus musculus [5] = test: Antiobesity activity in high fat diet-fed C57BL/6 mouse expressing wild type MCHR1 gene assessed as reduction in body weight at 100 mg/kg, po daily measured for 34 weeks relative to control; assay type: functional; design: scale not given: the % may be the effect or the level left; method in brief: as §1
[6] = target: T1, Melanin-concentrating hormone receptor 1 (Homo sapiens, UniProt Q99705); test: Displacement of [125I]-MCH from MCHR1 after 2 hrs by scintillation counting
Method in brief: (§2)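 Competition binding on MCHR1 membrane preparation with 125I-MCH tracer. Compound diluted in 50 mM Tris pH 7.4, 10 mM MgCl2, 2.5 mM EDTA, 0.2% BSA. Incubation 2 h at 37 °C with shaking. Bound and free ligand separated by vacuum filtration through BSA-pretreated filter plates. Filters washed 4 times in Hepes/NaCl/BSA buffer, then counted by scintillation.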

[7] = target: Voltage-gated inwardly rectifying potassium channel KCNH2 (Homo sapiens, UniProt Q12809); test: Inhibition of human Erg expressed in HEK293 cells assessed as rubidium efflux after 4 hrs by atomic absorbance spectrometric analysis
[8] = Mean residence time in mouse at 3 mg/kg, po; assay type: ADME, organism-based; design: dose 3 mg/kg, route oral; conditions: in vivo
Method in brief: (§3)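 Pharmacokinetics determined after IV dosing at 0.5 mg/kg and oral dosing at 3 mg/kg.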

[9] = Mean residence time in cynomolgus monkey at 3 mg/kg, po; assay type: ADME, organism-based, Macaca fascicularis; design: dose 3 mg/kg, route oral; conditions: in vivo; method in brief: as §3
[10] = Ratio of drug uptake in CSF to plasma of rat at 10 mg/kg, po; assay type: ADME, organism-based; design: dose 10 mg/kg, route oral; conditions: CSF and plasma
[11] = target: Alpha-2A adrenergic receptor (Homo sapiens, UniProt P08913); test: Binding affinity to adrenergic alpha2A receptor
[12] = Volume of distribution at steady state in mouse at 0.5 mg/kg, iv; assay type: ADME, organism-based; design: dose 0.5 mg/kg, route intravenous; conditions: in vivo, read-out: Vdss; method in brief: as §3
Mu-type opioid receptor = Mu-type opioid receptor (Homo sapiens, UniProt P35372); test: Binding affinity to opioid mu receptor
[13] = Mean residence time in beagle dog at 3 mg/kg, po; assay type: ADME, organism-based, Canis lupus familiaris; design: dose 3 mg/kg, route oral; conditions: in vivo; method in brief: as §3
[14] = Oral bioavailability in mouse at 3 mg/kg; assay type: ADME, organism-based; conditions: in vivo; method in brief: as §3
[15] = target: Muscarinic acetylcholine receptor M2 (Homo sapiens, UniProt P08172); test: Binding affinity to muscarinic M2 receptor
[16] = Ratio of drug uptake in blood to plasma of rat at 10 mg/kg, po; assay type: ADME, organism-based; design: dose 10 mg/kg, route oral; conditions: blood and plasma
Method in brief: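 Single 10 mg/kg oral dose. Drug concentration in whole blood was divided by the plasma concentration to give the [blood]/[plasma] ratio. Brain/plasma and CSF/plasma ratios were obtained after the same dose.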

D(2) dopamine receptor = D(2) dopamine receptor (Homo sapiens, UniProt P14416); test: Binding affinity to dopamine D2 receptor
Cynomolgus monkey = test: Cardiotoxicity in cynomolgus monkey assessed as QT prolongation at 30 mg/kg, po; assay type: toxicity, organism-based, Macaca fascicularis; design: dose 30 mg/kg, route oral; conditions: in vivo
Method in brief: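 Cynomolgus monkeys (n = 3) given a single 30 mg/kg oral dose; QTc monitored.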

[17] = target: 5-hydroxytryptamine receptor 1A (Homo sapiens, UniProt P08908); test: Binding affinity to serotonin 5HT1A receptor
[18] = target: Melanin-concentrating hormone receptor 2 (Homo sapiens, UniProt Q969V1); test: Antagonist activity at human MCHR2 assessed inhibition of MCH-mediated intracellular Ca2+ calcium mobilization; assay type: functional, cell-based
Method in brief: (§4)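 MCH-evoked intracellular Ca2+ mobilization read by aequorin luminescence in cells. Antagonism measured as blockade of the MCH response.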

[19] = Volume of distribution at steady state in beagle dog at 0.5 mg/kg, iv; assay type: ADME, organism-based, Canis lupus familiaris; design: dose 0.5 mg/kg, route intravenous; conditions: in vivo, read-out: Vdss; method in brief: as §3
[20] = Volume of distribution at steady state in cynomolgus monkey at 0.5 mg/kg, iv; assay type: ADME, organism-based, Macaca fascicularis; design: dose 0.5 mg/kg, route intravenous; conditions: in vivo, read-out: Vdss; method in brief: as §3
[21] = target: T2, 5-hydroxytryptamine receptor 2C (Homo sapiens, UniProt P28335); test: Antagonist activity at serotonin 5HT2C receptor assessed as blockage of intracellular calcium mobilization; assay type: functional, cell-based
Canis familiaris [22] = test: Cardiotoxicity in dog assessed as QT prolongation at 300 mg/kg, po; assay type: toxicity, organism-based, Canis lupus familiaris; design: dose 300 mg/kg, route oral; conditions: in vivo
Method in brief: (§5)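 Dogs dosed orally at 300 mg/kg in a 4 h study. QTc monitored throughout; plasma Cmax determined.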

[23] = Clearance in mouse at 0.5 mg/kg, iv; assay type: ADME, organism-based; design: dose 0.5 mg/kg, route intravenous; conditions: in vivo; method in brief: as §3
[24] = target: Melanin-concentrating hormone receptor 1 (Macaca mulatta, UniProt Q8MJ89); test: Antagonist activity at rhesus monkey MCHR1 assessed inhibition of MCH-mediated intracellular Ca2+ calcium mobilization; assay type: functional, cell-based; method in brief: as §4
[25] = target: Melanin-concentrating hormone receptor 1 (Rattus norvegicus, UniProt P97639); test: Antagonist activity at rat MCHR1 assessed inhibition of MCH-mediated intracellular Ca2+ calcium mobilization; assay type: functional, cell-based; method in brief: as §4
[26] = Oral bioavailability in rat at 3 mg/kg; assay type: ADME, organism-based; conditions: in vivo; method in brief: as §3
D(1A) dopamine receptor = D(1A) dopamine receptor (Homo sapiens, UniProt P21728); test: Binding affinity to dopamine D1 receptor
[27] = target: 5-hydroxytryptamine receptor 2A (Homo sapiens, UniProt P28223); test: Binding affinity to serotonin 5HT2A receptor
[28] = Oral bioavailability in beagle dog at 3 mg/kg; assay type: ADME, organism-based, Canis lupus familiaris; conditions: in vivo; method in brief: as §3
[29] = Cmax in dog at 300 mg/kg, po; assay type: ADME, organism-based, Canis lupus familiaris; design: dose 300 mg/kg, route oral; conditions: in vivo; method in brief: as §5
[30] = Clearance in beagle dog at 0.5 mg/kg, iv; assay type: ADME, organism-based, Canis lupus familiaris; design: dose 0.5 mg/kg, route intravenous; conditions: in vivo; method in brief: as §3
[31] = Oral bioavailability in cynomolgus monkey at 3 mg/kg; assay type: ADME, organism-based, Macaca fascicularis; conditions: in vivo; method in brief: as §3
[32] = target: Muscarinic acetylcholine receptor M3 (Homo sapiens, UniProt P20309); test: Binding affinity to muscarinic M3 receptor
[33] = target: T1, Melanin-concentrating hormone receptor 1; test: Antagonist activity at human MCHR1 assessed inhibition of MCH-mediated intracellular Ca2+ calcium mobilization by aequorin assay; assay type: functional, cell-based; method in brief: as §4
[34] = Ratio of drug uptake in brain to plasma of rat at 10 mg/kg, po; assay type: ADME, organism-based; design: dose 10 mg/kg, route oral; conditions: brain and plasma, read-out: BPR
[35] = Volume of distribution at steady state in rat at 0.5 mg/kg, iv; assay type: ADME, organism-based; design: dose 0.5 mg/kg, route intravenous; conditions: in vivo, read-out: Vdss; method in brief: as §3
[36] = target: T2, 5-hydroxytryptamine receptor 2C; test: Binding affinity to serotonin 5HT2C receptor
[37] = target: T1, Melanin-concentrating hormone receptor 1; test: Binding affinity to human MCHR1; method in brief: as §2
[38] = target: Sodium-dependent serotonin transporter (Homo sapiens, UniProt P31645); test: Binding affinity to serotonin transporter
[39] = Clearance in cynomolgus monkey at 0.5 mg/kg, iv; assay type: ADME, organism-based, Macaca fascicularis; design: dose 0.5 mg/kg, route intravenous; conditions: in vivo; method in brief: as §3
[40] = target: Sodium-dependent noradrenaline transporter (Homo sapiens, UniProt P23975); test: Binding affinity to norepinephrine transporter
Rhesus monkey = test: Cardiotoxicity in rhesus monkey assessed as QT prolongation administered as bolus dose; assay type: toxicity, organism-based, Macaca mulatta; conditions: in vivo
Method in brief: (§6)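 Anesthetized rhesus monkeys received an IV bolus followed by a 45 min IV infusion. QTc recorded throughout.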

[41] = target: Alpha-2C adrenergic receptor (Homo sapiens, UniProt P18825); test: Binding affinity to adrenergic alpha2C receptor
Canis familiaris [42] = test: Cardiotoxicity in dog assessed as QT prolongation at 100 mg/kg, po BID for 28 days; assay type: toxicity, organism-based, Canis lupus familiaris; design: dose 100 mg/kg, route oral; conditions: in vivo, 672 h
[43] = target: Melanin-concentrating hormone receptor 1 (Mus musculus, UniProt Q8JZL2); test: Antagonist activity at mouse MCHR1 assessed inhibition of MCH-mediated intracellular Ca2+ calcium mobilization; assay type: functional, cell-based; method in brief: as §4
[44] = Plasma concentration in iv dosed rhesus monkey after 45 mins; assay type: ADME, organism-based, Macaca mulatta; method in brief: as §6
[45] = Mean residence time in rat at 3 mg/kg, po; assay type: ADME, organism-based; design: dose 3 mg/kg, route oral; conditions: in vivo; method in brief: as §3
[46] = Clearance in rat at 0.5 mg/kg, iv; assay type: ADME, organism-based; design: dose 0.5 mg/kg, route intravenous; conditions: in vivo; method in brief: as §3

T1 sequence (Q99705 whole entry): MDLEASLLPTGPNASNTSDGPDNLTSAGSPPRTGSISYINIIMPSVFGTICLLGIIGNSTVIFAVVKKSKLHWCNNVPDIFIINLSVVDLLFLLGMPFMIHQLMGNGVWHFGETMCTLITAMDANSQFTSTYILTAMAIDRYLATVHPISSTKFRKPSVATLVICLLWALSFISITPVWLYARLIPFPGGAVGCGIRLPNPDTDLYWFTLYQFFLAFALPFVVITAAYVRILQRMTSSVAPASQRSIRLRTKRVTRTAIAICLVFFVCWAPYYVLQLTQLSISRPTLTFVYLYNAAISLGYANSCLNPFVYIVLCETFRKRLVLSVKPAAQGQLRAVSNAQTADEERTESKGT
T2 sequence (P28335 whole entry): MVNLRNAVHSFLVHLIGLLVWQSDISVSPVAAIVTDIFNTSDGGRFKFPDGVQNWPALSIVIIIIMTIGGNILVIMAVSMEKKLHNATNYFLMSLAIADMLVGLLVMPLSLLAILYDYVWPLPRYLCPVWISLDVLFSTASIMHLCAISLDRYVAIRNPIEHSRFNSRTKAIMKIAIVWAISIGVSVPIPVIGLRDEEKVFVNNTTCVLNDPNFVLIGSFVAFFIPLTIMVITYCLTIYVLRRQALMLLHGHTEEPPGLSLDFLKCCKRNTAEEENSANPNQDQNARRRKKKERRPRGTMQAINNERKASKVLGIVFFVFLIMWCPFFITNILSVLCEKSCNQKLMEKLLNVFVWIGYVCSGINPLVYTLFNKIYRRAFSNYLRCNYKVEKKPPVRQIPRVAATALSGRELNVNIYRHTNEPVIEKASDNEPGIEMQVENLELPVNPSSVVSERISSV
Chain of Voltage-gated inwardly rectifying potassium channel KCNH2 (Q12809 whole entry): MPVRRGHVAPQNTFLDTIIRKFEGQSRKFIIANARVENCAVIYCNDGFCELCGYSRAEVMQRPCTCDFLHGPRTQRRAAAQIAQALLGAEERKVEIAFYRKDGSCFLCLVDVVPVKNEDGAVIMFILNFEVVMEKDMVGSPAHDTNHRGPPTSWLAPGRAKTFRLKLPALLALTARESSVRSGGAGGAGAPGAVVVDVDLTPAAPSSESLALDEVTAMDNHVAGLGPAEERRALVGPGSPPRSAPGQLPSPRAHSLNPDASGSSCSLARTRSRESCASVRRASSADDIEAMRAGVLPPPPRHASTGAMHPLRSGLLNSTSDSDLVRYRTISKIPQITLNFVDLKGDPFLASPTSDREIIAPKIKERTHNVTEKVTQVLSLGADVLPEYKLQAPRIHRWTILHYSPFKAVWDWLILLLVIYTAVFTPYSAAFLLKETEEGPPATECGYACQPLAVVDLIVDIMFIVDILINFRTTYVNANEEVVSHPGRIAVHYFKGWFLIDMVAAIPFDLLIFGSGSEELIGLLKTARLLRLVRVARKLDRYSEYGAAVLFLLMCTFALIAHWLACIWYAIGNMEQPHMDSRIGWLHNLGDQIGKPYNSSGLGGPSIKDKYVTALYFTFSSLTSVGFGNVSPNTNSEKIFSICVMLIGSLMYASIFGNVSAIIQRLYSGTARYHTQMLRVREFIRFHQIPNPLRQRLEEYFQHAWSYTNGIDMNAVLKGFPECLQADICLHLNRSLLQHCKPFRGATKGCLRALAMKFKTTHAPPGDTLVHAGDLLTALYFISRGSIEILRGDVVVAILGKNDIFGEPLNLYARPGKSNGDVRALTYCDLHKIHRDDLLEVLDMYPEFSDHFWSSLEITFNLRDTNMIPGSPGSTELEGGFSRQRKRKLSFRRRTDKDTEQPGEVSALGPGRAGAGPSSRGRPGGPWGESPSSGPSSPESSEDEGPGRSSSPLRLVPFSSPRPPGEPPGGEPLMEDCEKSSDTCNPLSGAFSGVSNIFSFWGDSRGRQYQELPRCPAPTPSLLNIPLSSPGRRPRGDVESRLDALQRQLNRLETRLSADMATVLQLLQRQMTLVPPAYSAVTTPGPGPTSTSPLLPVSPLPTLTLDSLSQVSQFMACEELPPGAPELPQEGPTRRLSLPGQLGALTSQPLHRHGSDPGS
Chain of D(1A) dopamine receptor (P21728 whole entry): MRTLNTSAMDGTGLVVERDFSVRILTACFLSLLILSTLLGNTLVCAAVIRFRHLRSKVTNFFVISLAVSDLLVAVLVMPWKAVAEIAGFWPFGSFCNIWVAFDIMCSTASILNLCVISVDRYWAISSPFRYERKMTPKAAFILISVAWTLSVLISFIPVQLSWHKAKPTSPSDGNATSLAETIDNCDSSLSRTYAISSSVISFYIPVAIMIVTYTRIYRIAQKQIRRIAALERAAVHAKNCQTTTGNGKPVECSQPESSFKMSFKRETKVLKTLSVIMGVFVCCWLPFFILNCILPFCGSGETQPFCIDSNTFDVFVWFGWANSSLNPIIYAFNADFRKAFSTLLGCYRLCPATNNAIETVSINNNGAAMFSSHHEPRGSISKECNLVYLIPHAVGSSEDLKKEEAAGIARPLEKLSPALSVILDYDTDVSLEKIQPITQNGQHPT
Chain of Melanin-concentrating hormone receptor 1 (Rattus norvegicus, UniProt P97639) (P97639 whole entry): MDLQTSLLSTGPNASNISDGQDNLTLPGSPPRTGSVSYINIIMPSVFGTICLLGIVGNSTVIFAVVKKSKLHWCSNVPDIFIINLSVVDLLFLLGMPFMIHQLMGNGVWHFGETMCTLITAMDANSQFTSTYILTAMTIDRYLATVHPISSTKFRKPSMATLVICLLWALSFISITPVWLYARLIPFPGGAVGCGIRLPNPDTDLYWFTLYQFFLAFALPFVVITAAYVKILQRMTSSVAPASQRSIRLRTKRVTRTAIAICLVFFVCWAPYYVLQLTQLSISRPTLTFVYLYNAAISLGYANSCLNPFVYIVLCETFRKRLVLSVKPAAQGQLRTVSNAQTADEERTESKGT
Chain of Muscarinic acetylcholine receptor M2 (P08172 whole entry): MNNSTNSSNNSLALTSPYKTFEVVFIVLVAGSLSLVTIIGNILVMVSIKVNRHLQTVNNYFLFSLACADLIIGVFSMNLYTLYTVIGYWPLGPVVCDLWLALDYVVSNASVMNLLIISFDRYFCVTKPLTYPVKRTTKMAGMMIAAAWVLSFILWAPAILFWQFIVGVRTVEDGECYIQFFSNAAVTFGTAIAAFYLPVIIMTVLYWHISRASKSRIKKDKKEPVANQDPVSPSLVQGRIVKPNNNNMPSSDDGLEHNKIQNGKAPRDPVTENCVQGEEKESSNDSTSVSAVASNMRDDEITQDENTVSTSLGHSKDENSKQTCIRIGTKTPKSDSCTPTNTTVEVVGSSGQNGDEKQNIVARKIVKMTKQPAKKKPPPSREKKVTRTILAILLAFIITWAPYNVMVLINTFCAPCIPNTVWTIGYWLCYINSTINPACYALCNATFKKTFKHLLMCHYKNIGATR
Chain of Melanin-concentrating hormone receptor 1 (Macaca mulatta, UniProt Q8MJ89) (Q8MJ89 whole entry): as the sequence (Q99705 whole entry) above, with A14T, T33S, I36V, T60M counted along it
Chain of Melanin-concentrating hormone receptor 2 (Q969V1 whole entry): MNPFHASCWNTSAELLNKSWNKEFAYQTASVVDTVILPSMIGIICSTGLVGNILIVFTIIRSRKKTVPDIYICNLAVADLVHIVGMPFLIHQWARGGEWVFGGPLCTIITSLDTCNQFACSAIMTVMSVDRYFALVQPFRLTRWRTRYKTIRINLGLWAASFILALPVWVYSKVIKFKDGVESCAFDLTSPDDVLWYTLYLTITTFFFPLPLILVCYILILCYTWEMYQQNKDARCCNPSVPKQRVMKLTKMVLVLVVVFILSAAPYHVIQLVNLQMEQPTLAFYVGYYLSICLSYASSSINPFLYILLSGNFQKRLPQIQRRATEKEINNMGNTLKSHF
Chain of Melanin-concentrating hormone receptor 1 (Mus musculus, UniProt Q8JZL2) (Q8JZL2 whole entry): as the sequence (P97639 whole entry) above, with T5A, L24F, P27A, S29P, G34R, T138A counted along it
Chain of Sodium-dependent serotonin transporter (P31645 whole entry): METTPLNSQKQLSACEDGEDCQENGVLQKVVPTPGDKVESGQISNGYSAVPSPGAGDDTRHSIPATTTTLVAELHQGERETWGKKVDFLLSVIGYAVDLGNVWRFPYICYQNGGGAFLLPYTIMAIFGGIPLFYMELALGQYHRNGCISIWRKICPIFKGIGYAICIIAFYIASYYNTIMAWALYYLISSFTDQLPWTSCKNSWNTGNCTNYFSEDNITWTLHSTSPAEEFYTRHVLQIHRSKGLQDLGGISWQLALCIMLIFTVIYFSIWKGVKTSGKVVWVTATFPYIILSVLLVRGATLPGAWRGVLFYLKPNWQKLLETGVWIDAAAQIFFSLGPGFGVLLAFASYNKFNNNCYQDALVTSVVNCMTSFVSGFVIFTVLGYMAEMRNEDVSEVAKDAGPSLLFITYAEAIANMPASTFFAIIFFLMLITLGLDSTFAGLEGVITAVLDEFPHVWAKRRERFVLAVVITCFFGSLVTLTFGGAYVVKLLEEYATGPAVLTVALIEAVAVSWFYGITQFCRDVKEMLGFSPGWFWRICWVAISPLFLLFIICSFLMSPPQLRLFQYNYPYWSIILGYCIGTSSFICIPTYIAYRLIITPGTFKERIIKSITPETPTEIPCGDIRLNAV
Chain of Mu-type opioid receptor (P35372 whole entry): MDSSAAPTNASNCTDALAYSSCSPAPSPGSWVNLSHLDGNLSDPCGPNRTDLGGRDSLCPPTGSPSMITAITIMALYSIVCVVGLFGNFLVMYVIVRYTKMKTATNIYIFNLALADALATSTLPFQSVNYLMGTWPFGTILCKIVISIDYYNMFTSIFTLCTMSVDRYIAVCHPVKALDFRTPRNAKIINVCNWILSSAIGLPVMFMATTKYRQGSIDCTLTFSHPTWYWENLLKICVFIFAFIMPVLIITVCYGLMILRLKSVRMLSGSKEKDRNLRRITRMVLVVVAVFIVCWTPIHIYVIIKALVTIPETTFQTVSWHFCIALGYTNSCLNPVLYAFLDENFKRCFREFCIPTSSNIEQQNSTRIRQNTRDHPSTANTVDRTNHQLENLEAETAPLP

C[C@H]1c2c([nH]c3ccc(C(F)(F)F)cc23)C[C@H]2CCN(CCC3(C(=O)O)CCCCC3)C[C@@H]21 [listing 1 of 2 here]
Activity (Mus musculus [1]): Active | Activity (Mus musculus [2]): Active | Activity (Mus musculus [3]): inactive | Activity (Mus musculus [4]): Active

C[C@H]1c2c([nH]c3ccc(C(F)(F)F)cc23)C[C@H]2CCN(CCC3(C(=O)O)CCCCC3)C[C@@H]21.Cl
Activity (Mus musculus [5]): 33%

C[C@H]1c2c([nH]c3ccc(C(F)(F)F)cc23)C[C@H]2CCN(CCC3(C(=O)O)CCOCC3)C[C@@H]21
IC50 [6]: 9 nM | IC50 [7]: > 5000 nM

C[C@H]1c2c([nH]c3ccc(C(F)(F)F)cc23)C[C@H]2CCN(CCC3(C(=O)O)CCCCC3)C[C@@H]21 [listing 2 of 2 here]
MRT [8]: 5.8 h | MRT [9]: 11 h | Kp [10]: 0.21 | Ki [11]: > 2000 nM | Vd [12]: 3.6 L/kg | Ki (Mu-type opioid receptor): > 2000 nM | IC50 [6]: 0.6 nM | MRT [13]: 4.2 h | bioavailability [14]: 79% | Ki [15]: > 2000 nM | blood plasma ratio [16]: 0.79 | Ki (D(2) dopamine receptor): 3160 nM | Activity (Cynomolgus monkey): Non-toxic | Ki [17]: > 2000 nM | IC50 [18]: > 10000 nM | Vd [19]: 2.2 L/kg | Vd [20]: 2.3 L/kg | IC50 [21]: 1140 nM | Activity (Canis familiaris [22]): Non-toxic | clearance [23]: 10.7 mL/min/kg | IC50 [24]: 0.8 nM | IC50 [25]: 0.8 nM | bioavailability [26]: 70% | Ki (D(1A) dopamine receptor): > 2000 nM | Ki [27]: > 2000 nM | IC50 [7]: > 5000 nM | bioavailability [28]: 40% | Cmax [29]: 33 µM | clearance [30]: 8.83 mL/min/kg | bioavailability [31]: 29% | Ki [32]: > 2000 nM | IC50 [33]: 1.2 nM | Kp [34]: 0.4 | Vd [35]: 3.8 L/kg | Ki [36]: 1120 nM | Ki [37]: 0.6 nM | Ki [38]: > 2000 nM | clearance [39]: 3.67 mL/min/kg | Ki [40]: > 2000 nM | Activity (Rhesus monkey): Non-toxic | Ki [41]: > 2000 nM | Activity (Canis familiaris [42]): Non-toxic | IC50 [43]: 0.6 nM | concentration at 0.75 h [44]: 6.5 µM | MRT [45]: 7.9 h | clearance [46]: 9.17 mL/min/kg
